Measurements taken from PMC5414581 (Neuropharmacology, 2017).
“Also recorded” adds a separate entry of the source. Where a SMILES comes first, the peptide text is derived from it. Where no end group is shown, it is not given here. Me2 = N,N-dimethyl-lysine

Legend:
[1] = biological target: T1, human NPS receptor, 107I variant (human) (UniProt Q6W5P4)
T1 sequence: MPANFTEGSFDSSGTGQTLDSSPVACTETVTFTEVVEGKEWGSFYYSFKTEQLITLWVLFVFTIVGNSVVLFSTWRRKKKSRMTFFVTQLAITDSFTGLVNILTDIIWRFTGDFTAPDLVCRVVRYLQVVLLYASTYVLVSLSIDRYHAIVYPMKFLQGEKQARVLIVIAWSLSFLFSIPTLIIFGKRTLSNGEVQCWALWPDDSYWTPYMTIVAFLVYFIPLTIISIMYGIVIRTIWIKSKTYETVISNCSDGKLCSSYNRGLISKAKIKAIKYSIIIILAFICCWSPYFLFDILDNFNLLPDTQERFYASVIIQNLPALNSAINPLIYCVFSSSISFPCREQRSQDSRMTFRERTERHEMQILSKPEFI

[2] = system: mice; assay: Marble Burying; assay type: in vivo, mouse
[3] = system: mice; assay: Locomotor stimulation; assay type: in vivo, mouse; details: RTI-118 50 mg/kg i.p.; compound 4 10 nmole ICV
In short: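 Mice were habituated 1 h in a 40 × 40 cm infrared-beam open field in a novel room, during the light phase. Test compound in aCSF/0.1% BSA was given ICV into the lateral ventricle under brief isoflurane. Recording began after ≥5 min recovery. The antagonist was given 50 mg/kg i.p. in saline as pretreatment. Misplaced injections were excluded post-mortem. n = 7–11 per group; one-way ANOVA with Dunnett's test.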

[4] = biological target: T2, mNPSR (Mus musculus, UniProt Q8BZP8); assay: Ca+2 mobilization assay, HEK 293T mNPSR cells; assay type: cell-based
T2 sequence (Q8BZP8 1-371): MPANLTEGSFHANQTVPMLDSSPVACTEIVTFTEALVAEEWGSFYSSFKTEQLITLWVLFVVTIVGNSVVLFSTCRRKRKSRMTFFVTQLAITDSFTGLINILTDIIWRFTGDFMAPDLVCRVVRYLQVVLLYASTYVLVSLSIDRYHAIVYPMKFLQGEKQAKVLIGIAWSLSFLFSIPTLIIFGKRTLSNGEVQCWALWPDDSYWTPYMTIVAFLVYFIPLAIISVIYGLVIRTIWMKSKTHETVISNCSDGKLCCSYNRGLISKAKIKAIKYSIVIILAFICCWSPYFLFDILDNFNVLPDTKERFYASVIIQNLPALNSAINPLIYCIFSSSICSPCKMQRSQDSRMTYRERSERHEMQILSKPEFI
In short: (§1)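 FLIPR Calcium 5 dye diluted 1:40 in HBSS, 20 mM HEPES, 2.5 mM probenecid, pH 7.4, loaded 45 min at 37 °C. Cells were plated overnight without selection antibiotics: CHO-Gα16 hNPSR-107I/N at 25,000/well and HEK 293T mNPSR at 35,000/well. Cells were pretreated 15 min at 1% DMSO. Test compound or NPS was added during a 60 s read (ex 485/em 525). Peak RFU was fit to a three-parameter logistic curve to give EC50. Bias was taken as Log(max/EC50), calcium versus cAMP, relative to NPS.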

[5] = biological target: T2, mNPSR; assay: cAMP accumulation assay; assay type: cell-based
In short: (§2)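 Cells were harvested with versene and suspended in HBSS, 5 mM HEPES, 0.5 mM IBMX, 0.1% BSA, pH 7.4: hNPSR-107N at 8,000/well, hNPSR-107I at 4,000/well, mNPSR at 20,000/well. Agonist was incubated at room temperature for 30 min (human lines) or 1 h (mNPSR). LANCE Ultra TR-FRET detection ran 1 h in the dark. RFU was interpolated to fmol cAMP from a standard curve, and a three-parameter fit gave EC50.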

[6] = biological target: T3, hNPSR-107I (Homo sapiens, UniProt Q6W5P4, N107I); assay: Ca+2 mobilization assay, CHO-Gα16 hNPSR-107I cells; assay type: cell-based
T3 sequence (Q6W5P4 1-371 N107I): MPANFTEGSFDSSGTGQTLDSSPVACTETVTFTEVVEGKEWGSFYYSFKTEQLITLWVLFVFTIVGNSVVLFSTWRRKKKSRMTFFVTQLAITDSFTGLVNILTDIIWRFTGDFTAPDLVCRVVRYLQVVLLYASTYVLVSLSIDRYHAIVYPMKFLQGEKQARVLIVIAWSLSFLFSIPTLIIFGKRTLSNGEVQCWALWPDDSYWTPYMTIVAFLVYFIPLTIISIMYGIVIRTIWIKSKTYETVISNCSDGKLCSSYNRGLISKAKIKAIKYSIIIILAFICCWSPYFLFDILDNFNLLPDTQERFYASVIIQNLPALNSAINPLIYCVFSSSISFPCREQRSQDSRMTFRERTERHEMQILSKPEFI
In short: as §1

[7] = biological target: T3, hNPSR-107I; assay: cAMP accumulation assay; assay type: cell-based
In short: as §2

[8] = biological target: T4, hNPSR-107N (Homo sapiens, UniProt Q6W5P4); assay: cAMP accumulation assay; assay type: cell-based
T4 sequence (Q6W5P4 1-371): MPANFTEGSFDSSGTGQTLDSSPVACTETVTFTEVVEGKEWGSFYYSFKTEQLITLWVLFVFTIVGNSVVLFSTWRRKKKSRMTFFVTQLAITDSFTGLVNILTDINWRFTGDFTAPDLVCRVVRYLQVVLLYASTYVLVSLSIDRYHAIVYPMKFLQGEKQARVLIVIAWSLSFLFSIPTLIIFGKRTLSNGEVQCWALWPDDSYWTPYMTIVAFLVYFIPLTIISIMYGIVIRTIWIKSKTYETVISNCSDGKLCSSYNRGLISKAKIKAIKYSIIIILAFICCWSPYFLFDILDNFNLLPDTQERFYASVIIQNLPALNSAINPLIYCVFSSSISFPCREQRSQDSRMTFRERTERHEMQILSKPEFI
In short: as §2

[9] = system: mice; assay: Light-Dark Box; assay type: in vivo, mouse; details: 1 nmole ICV, 5–10 minutes before test
[10] = biological target: T4, hNPSR-107N; assay: Ca+2 mobilization assay, CHO-Gα16 hNPSR-107N cells; assay type: cell-based; details: hNPSR 107N cell line
In short: as §1

[11] = biological target: T3, hNPSR-107I; details: ref Bernier et al., 2006; cited from earlier work
[12] = system: mice; assay: Passive Avoidance; assay type: in vivo, mouse; details: ICV 20 minutes after training, tested 48 hours after training; compound 4 0.01-10 nmole, NPS 1 nmole; vs aCSF
[13] = biological target: T5, human NPS receptor, 107N variant (human) (UniProt Q6W5P4)
T5 sequence: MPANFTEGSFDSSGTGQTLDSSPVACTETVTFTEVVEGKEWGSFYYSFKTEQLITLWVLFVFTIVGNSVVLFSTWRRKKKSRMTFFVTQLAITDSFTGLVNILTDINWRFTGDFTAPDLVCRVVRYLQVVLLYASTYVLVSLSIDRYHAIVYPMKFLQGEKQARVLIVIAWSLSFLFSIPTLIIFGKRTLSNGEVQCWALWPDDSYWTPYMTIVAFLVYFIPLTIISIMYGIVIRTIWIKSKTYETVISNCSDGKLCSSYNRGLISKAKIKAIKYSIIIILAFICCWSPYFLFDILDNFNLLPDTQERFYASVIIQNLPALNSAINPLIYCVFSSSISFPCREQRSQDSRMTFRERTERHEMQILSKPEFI

[14] = biological target: T6, mouse NPS receptor (mouse) (UniProt Q8BZP8)
T6 sequence: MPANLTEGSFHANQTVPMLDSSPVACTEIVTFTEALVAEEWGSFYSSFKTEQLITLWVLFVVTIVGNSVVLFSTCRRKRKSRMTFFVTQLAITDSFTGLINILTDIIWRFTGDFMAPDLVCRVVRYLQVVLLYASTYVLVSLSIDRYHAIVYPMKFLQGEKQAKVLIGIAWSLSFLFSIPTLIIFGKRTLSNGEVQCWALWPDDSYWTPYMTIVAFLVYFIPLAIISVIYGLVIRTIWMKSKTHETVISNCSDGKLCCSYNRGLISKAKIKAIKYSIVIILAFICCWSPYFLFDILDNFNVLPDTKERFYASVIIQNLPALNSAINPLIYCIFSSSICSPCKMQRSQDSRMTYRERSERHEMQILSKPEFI

[15] = mNPSR cell line, fraction of maximal window for response
[16] = hNPSR 107I cell line, fraction of maximal window for response

Molecule: 7. SerPheAOCAsn-NH2 (peptide)
- EC50 of calcium mobilization, CHO-Gα16 hNPSR-107I cells [1]: 436 nM

Molecule: O=C(NCCN1CCCCC1)N1CCN2C(=O)OC(c3ccccc3)(c3ccccc3)C2C1 (stereo not shown) [RTI-118]
- block of compound 4 effect on marble burying by pretreatment ([2]; RTI-118 20 mg/kg fifteen minutes before compound 4 0.5 nmole): effects of 4 can be blocked; also recorded: blocked by the pretreatment with RTI-118
- block of compound 4 induced locomotor effects by pretreatment [3]: induced locomotor effects can be blocked; also recorded: this effect is blocked by pretreatment

Molecule: NCCCC[C@H](NC(=O)[C@H](Cc1ccccc1)NC(=O)[C@@H](N)CO)C(=O)N[C@@H](CC(N)=O)C(N)=O [compound 4, SerPheLysAsn-NH2] (H-SFKN-NH2)
- EC50 [4]: 100 ± 5.3 nM
- EC50 [5]: 911 ± 86 nM
- EC50 [6]: 3.02 ± 0.74 nM
- EC50 [7]: 117 ± 22 nM

Molecule: SFRNGV-NH2 [compound 1, SerPheArgAsnGlyVal-NH2]
- EC50 [4]: 2.03 ± 0.3 nM
- EC50 [5]: 13.4 ± 4.8 nM
- EC50 [8]: 427 nM
- EC50 [7]: 1.95 ± 0.28 nM
- cAMP Accumulation EC50 ([7]; hNPSR 107I cell line): comparable potency to NPS

Molecule: SFRNGVGTGMKKTSFQRAKS [NPS, Neuropeptide S]
- BIAS (Bias Toward Calcium) ([4]; mNPSR cell line, calcium versus cAMP pathway): 1.00
- Calcium Mobilization Max [4, 15]: 1
- number of entries into the light-side [9]: Neither NPS nor 4 significantly increased the number of entries into the light-side; also recorded: significantly more entries than compound 4 treated animals
- time spent on the light side ([9]; vs aCSF): significantly increased the time spent on the light-side; also recorded: spent significantly more time on the light-side than the compound 4 treated animals
- BIAS (Bias Toward Calcium) ([10]; calcium versus cAMP pathway): 1.00
- Calcium Mobilization Max ([10]; fraction of maximal window for response): 0.97
- cAMP Accumulation Max [5, 15]: 0.82
- BIAS (Bias Toward Calcium) ([6]; hNPSR 107I cell line, calcium versus cAMP pathway): 1.00
- Calcium Mobilization Max [6, 16]: 0.96
- cAMP Accumulation Max ([8]; hNPSR 107N cell line, fraction of maximal window for response): 0.97
- number of marbles buried ([2]; 1 nmole ICV, twenty minutes before test, vs aCSF (Figure 5A)): NPS and 4 produce similar effects; also recorded: significantly decreased the number of marbles buried
- cAMP Accumulation Max [7, 16]: 1
- selectivity for the hNPSR-107I over the hNPSR-107N (calcium mobilization EC50) [11]: 5 fold
- latency to enter the dark compartment [12]: appear to have the same maximal effects; also recorded: significantly increased the latency time

Molecule: SFRNGV-NH2 [1. SerPheArgAsnGlyVal-NH2]
- EC50 of cAMP accumulation, HEK 293T hNPSR-107N cells [13]: 427 nM
- EC50 of cAMP accumulation, HEK 293T mNPSR cells [14]: 13.4 nM
- EC50 of calcium mobilization, HEK 293T mNPSR cells [14]: 2.03 nM
- EC50 of cAMP accumulation, HEK 293T hNPSR-107I cells [1]: 1.95 nM

Molecule: SFKN-NH2 [4. SerPheLysAsn-NH2]
- EC50 of cAMP accumulation, HEK 293T mNPSR cells [14]: 911 nM
- EC50 of calcium mobilization, HEK 293T mNPSR cells [14]: 100 nM
- EC50 of cAMP accumulation, HEK 293T hNPSR-107I cells [1]: 117 nM
- EC50 of calcium mobilization, CHO-Gα16 hNPSR-107I cells [1]: 3.02 nM

Molecule: SFRNGVGTGMKKTSFQRAKS [Neuropeptide S]
- EC50 of cAMP accumulation, HEK 293T hNPSR-107N cells [13]: 48.9 nM
- EC50 of calcium mobilization, CHO-Gα16 hNPSR-107N cells [13]: 2 nM
- EC50 of cAMP accumulation, HEK 293T mNPSR cells [14]: 3.67 nM
- EC50 of calcium mobilization, HEK 293T mNPSR cells [14]: 5.55 nM
- EC50 of cAMP accumulation, HEK 293T hNPSR-107I cells [1]: 4.19 nM
- EC50 of calcium mobilization, CHO-Gα16 hNPSR-107I cells [1]: 0.59 nM

Molecule: SFRNG-NH2 [2. SerPheArgAsnGly-NH2]
- EC50 of cAMP accumulation, HEK 293T hNPSR-107N cells [13]: > 10000 nM
- EC50 of cAMP accumulation, HEK 293T mNPSR cells [14]: > 10000 nM
- EC50 of calcium mobilization, HEK 293T mNPSR cells [14]: 1010 nM
- EC50 of cAMP accumulation, HEK 293T hNPSR-107I cells [1]: 3060 nM

Molecule: SFK(trifluoroacetyl)N-NH2 [6. SerPheLysCOCF3Asn-NH2]
- EC50 of calcium mobilization, CHO-Gα16 hNPSR-107I cells [1]: 563 nM

Molecule: SFK(Me2)N-NH2 [5. SerPheDimethylLysAsn-NH2]
- EC50 of calcium mobilization, CHO-Gα16 hNPSR-107I cells [1]: 43.5 nM

Molecule: SFRN-NH2 [3. SerPheArgAsn-NH2]
- EC50 of cAMP accumulation, HEK 293T hNPSR-107N cells [13]: > 10000 nM
- EC50 of calcium mobilization, CHO-Gα16 hNPSR-107N cells [13]: 998 nM
- EC50 of cAMP accumulation, HEK 293T mNPSR cells [14]: 800 nM
- EC50 of calcium mobilization, HEK 293T mNPSR cells [14]: 66.6 nM
- EC50 of cAMP accumulation, HEK 293T hNPSR-107I cells [1]: 129 nM
- EC50 of calcium mobilization, CHO-Gα16 hNPSR-107I cells [1]: 2.43 nM
